Results taken from ChEMBL document CHEMBL1137156, “Novel substituted 4-phenyl-[1,3]dioxanes: potent and selective orexin receptor 2 (OX(2)R) antagonists” (Bioorg Med Chem Lett, 2004).

Experiments:
Orexin receptor type 2 = target: T1, Orexin receptor type 2 (Homo sapiens, UniProt O43614); assay: Binding affinity towards human orexin receptor type 2 was determined using [125I]-Orexin A as radio ligand
T1 sequence (O43614 whole entry): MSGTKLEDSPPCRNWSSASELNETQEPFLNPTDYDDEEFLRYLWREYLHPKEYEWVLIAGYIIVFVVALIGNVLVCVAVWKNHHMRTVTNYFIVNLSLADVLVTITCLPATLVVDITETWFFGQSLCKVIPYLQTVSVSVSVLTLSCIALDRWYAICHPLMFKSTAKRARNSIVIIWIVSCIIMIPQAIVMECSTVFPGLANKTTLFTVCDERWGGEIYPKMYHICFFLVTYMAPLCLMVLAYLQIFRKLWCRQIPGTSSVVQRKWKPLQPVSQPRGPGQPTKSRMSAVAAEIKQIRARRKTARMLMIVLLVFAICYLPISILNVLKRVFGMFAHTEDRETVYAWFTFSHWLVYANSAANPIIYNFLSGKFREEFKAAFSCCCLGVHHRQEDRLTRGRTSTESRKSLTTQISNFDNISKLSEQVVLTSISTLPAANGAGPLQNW

[1] = target: T2, Orexin/Hypocretin receptor type 1 (Homo sapiens, UniProt O43613); assay: Binding affinity towards human orexin receptor type 1 was determined using [125I]-Orexin A as radio ligand
T2 sequence (O43613 whole entry): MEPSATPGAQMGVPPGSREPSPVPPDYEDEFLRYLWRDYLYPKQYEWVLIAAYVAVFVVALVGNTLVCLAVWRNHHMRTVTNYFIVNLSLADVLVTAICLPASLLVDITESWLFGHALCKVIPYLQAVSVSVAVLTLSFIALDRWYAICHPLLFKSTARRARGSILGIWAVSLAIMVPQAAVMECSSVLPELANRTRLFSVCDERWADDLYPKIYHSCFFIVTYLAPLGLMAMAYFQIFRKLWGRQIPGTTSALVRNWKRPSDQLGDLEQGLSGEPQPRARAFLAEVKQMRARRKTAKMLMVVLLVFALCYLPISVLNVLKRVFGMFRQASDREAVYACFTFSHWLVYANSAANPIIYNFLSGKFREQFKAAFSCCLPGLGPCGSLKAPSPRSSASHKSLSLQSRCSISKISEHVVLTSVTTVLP
Procedure, shortened: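 Clonal CHO-K1 cells expressing the orexin receptor, grown adherent on poly-D-lysine-coated plates. Binding in Dulbecco's PBS with 0.1% w/v BSA, 10⁵ cpm ¹²⁵I-orexin A (2200 Ci/mmol) plus test compound, 90-120 min at room temperature. Wells washed with iced buffer, then scintillation counted. Ki with 95% confidence intervals from N = 3 assays.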

Homo sapiens = organism: Homo sapiens; assay: Selectivity of Orexin type 2 receptor over Orexin type 1 receptor
[2] = target: T3, Orexin receptor type 2 (Homo sapiens) (UniProt O43614); assay: Antagonistic activity towards intracellular calcium levels in cells expressing Orexin receptor type 2; type: functional, cell-based
T3 sequence (whole entry): T1 sequence (O43614 whole entry)
Procedure, shortened: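 Fluo-3 AM-loaded cells expressing OX2R, intracellular Ca⁺⁺ fluorescence. […] For compounds with OX2R pKi above 6.3, pKB came from the orexin B EC50 and IC50s from antagonist dilutions, all on one 96-well plate.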

With `CC1(C)OC[C@H](NC(=O)c2ccc(Cl)cc2Cl)[C@H](c2ccccc2)O1` the Ki (Orexin receptor type 2) was 200 nM, the Ki [1] was > 10000 nM and the Selectivity (Homo sapiens) was > 50.
Work on `CC1(C)OC[C@H](NC(=O)Nc2ccccc2Br)[C@H](c2ccccc2)O1` yielded a pKb [2] of 6.3 and a Ki [1] of 2000 nM.
`CC1(C)OC[C@H](NC(=O)Nc2ccccc2Cl)[C@H](c2ccccc2)O1` was tested, and the Ki (Orexin receptor type 2) was 79.4 nM, the pKb [2] was 6 and the Ki [1] was > 10000 nM. For the same compound, the Selectivity (Homo sapiens) was > 100.
In the case of `CC1(C)OC[C@H](NC(=O)Nc2cccc(Br)c2)[C@H](c2ccccc2)O1`, the Ki (Orexin receptor type 2) is reported as 1000 nM, the Ki [1] is reported as > 10000 nM and the Selectivity (Homo sapiens) is reported as > 9.
`CC1(C)OC[C@H](NC(=O)Nc2ccc(Cl)cc2Cl)[C@H](c2ccccc2)O1` was tested, and the Ki (Orexin receptor type 2) was 20 nM, the pKb [2] was 7 and the Ki [1] was 2510 nM. It also gave a Selectivity (Homo sapiens) of 100.
In the case of `CC1(C)OC[C@H](NC(=O)Nc2ccccc2-c2cccc(Cl)c2)[C@H](c2ccccc2)O1`, the Ki (Orexin receptor type 2) is reported as 79.4 nM, the Ki [1] is reported as 501 nM and the Selectivity (Homo sapiens) is reported as 6.
In the case of `COc1ccccc1NC(=O)N[C@H]1COC(C)(C)O[C@H]1c1ccccc1`, the Ki (Orexin receptor type 2) is reported as 2510 nM, the Ki [1] is reported as > 10000 nM and the Selectivity (Homo sapiens) is reported as > 4.
For `CC1(C)OC[C@H](NC(=O)Nc2ccccc2-c2ccccc2)[C@H](c2ccccc2)O1`, the Ki (Orexin receptor type 2) was 100 nM, the Ki [1] was 501 nM and the Selectivity (Homo sapiens) was 4.
`CC1(C)OC[C@H](NC(=O)Nc2ccccc2-c2cccnc2)[C@H](c2ccccc2)O1` was tested, and the Ki (Orexin receptor type 2) was 316 nM, the Ki [1] was > 5010 nM and the Selectivity (Homo sapiens) was > 20.
For `CC1(C)OC[C@H](NC(=O)Nc2ccc(Br)cc2Br)[C@H](c2ccccc2)O1`, the Ki (Orexin receptor type 2) was 5.01 nM, the pKb [2] was 7.9 and the Ki [1] was 3160 nM. It also gave a Selectivity (Homo sapiens) of 600.
For `CC1(C)OC[C@H](NC(=O)Nc2ccccc2F)[C@H](c2ccccc2)O1`, the Ki (Orexin receptor type 2) was 398 nM, the Ki [1] was > 10000 nM and the Selectivity (Homo sapiens) was > 20.
With `CC1(C)OC[C@H](NC(=O)Nc2ccc(Br)cc2)[C@H](c2ccccc2)O1` the Ki (Orexin receptor type 2) was 251 nM, the Ki [1] was > 10000 nM and the Selectivity (Homo sapiens) was > 40.
Compound `CC1(C)OC[C@H](NC(=O)Nc2ccccc2-c2cccs2)[C@H](c2ccccc2)O1` has a Ki (Orexin receptor type 2) of 50.1 nM, a Ki [1] of 1000 nM and a Selectivity (Homo sapiens) of 20.
For `Cc1ccc(NC(=O)N[C@H]2COC(C)(C)O[C@H]2c2ccccc2)c(C)c1`, the Ki (Orexin receptor type 2) was 126 nM, the Ki [1] was > 10000 nM and the Selectivity (Homo sapiens) was > 70.
`CC1(C)OC[C@H](NC(=O)Nc2ccccc2-c2ccsc2)[C@H](c2ccccc2)O1` gave a Ki (Orexin receptor type 2) of 79.4 nM, a Ki [1] of 2000 nM and a Selectivity (Homo sapiens) of 30.
`CC1(C)OC[C@H](/N=C(\S)Nc2ccc(Cl)cc2Cl)[C@H](c2ccccc2)O1` was tested, and the Ki (Orexin receptor type 2) was 200 nM, the Ki [1] was > 10000 nM and the Selectivity (Homo sapiens) was > 50.
In the case of `CC1(C)OC[C@H](NC(=O)Nc2cc(Cl)ccc2Cl)[C@H](c2ccccc2)O1`, the Ki (Orexin receptor type 2) is reported as 63.1 nM, the Ki [1] is reported as > 5010 nM and the Selectivity (Homo sapiens) is reported as > 80.
In the case of `Cc1ccc(/N=C(\NC#N)N[C@H]2COC(C)(C)O[C@H]2c2ccccc2)c(Br)c1`, the Ki (Orexin receptor type 2) is reported as 1260 nM, the Ki [1] is reported as > 10000 nM and the Selectivity (Homo sapiens) is reported as > 8.
With `Cc1ccc(Cl)c(NC(=O)N[C@H]2COC(C)(C)O[C@H]2c2ccccc2)c1` the Ki (Orexin receptor type 2) was 63.1 nM, the Ki [1] was > 5010 nM and the Selectivity (Homo sapiens) was > 80.
In the case of `CC1(C)OC[C@H](NC(=O)Nc2c(Cl)cccc2Cl)[C@H](c2ccccc2)O1`, the Ki (Orexin receptor type 2) is reported as > 5010 nM, the Ki [1] is reported as > 10000 nM and the Selectivity (Homo sapiens) is reported as > 2.
`CC(C)c1ccccc1NC(=O)N[C@H]1COC(C)(C)O[C@H]1c1ccccc1` was tested, and the Ki (Orexin receptor type 2) was 2510 nM, the Ki [1] was > 10000 nM and the Selectivity (Homo sapiens) was > 4.
`CC1(C)OC[C@H](NC(=O)Nc2ccccc2)[C@H](c2ccccc2)O1` was tested, and the Ki (Orexin receptor type 2) was 501 nM, the Ki [1] was > 10000 nM and the Selectivity (Homo sapiens) was > 20.
For `Cc1cc(Br)ccc1NC(=O)N[C@H]1COC(C)(C)O[C@H]1c1ccccc1`, the Ki (Orexin receptor type 2) was 39.8 nM, the Ki [1] was > 10000 nM and the Selectivity (Homo sapiens) was 200.
For `CC1(C)OC[C@H](NC(=O)Oc2ccccc2Cl)[C@H](c2ccccc2)O1`, the Ki (Orexin receptor type 2) was 1580 nM, the Ki [1] was > 10000 nM and the Selectivity (Homo sapiens) was > 6.
`CC1(C)OC[C@H](NC(=O)Nc2ccccc2-c2ccccc2Cl)[C@H](c2ccccc2)O1` was tested, and the Ki (Orexin receptor type 2) was 25.1 nM, the Ki [1] was 126 nM and the Selectivity (Homo sapiens) was 5.
In the case of `CC1(C)OC[C@H](NC(=O)Nc2ccccc2I)[C@H](c2ccccc2)O1`, the Ki (Orexin receptor type 2) is reported as 79.4 nM, the pKb [2] is reported as 6.5 and the Ki [1] is reported as > 5010 nM. For the same compound, the Selectivity (Homo sapiens) was > 70.
In the case of `CC1(C)OC[C@H](NC(=O)Nc2ccccc2C(F)(F)F)[C@H](c2ccccc2)O1`, the Ki (Orexin receptor type 2) is reported as 100 nM, the Ki [1] is reported as > 10000 nM and the Selectivity (Homo sapiens) is reported as > 100.
With `CC1(C)OC[C@H](NC(=O)Cc2ccccc2Br)[C@H](c2ccccc2)O1` the Ki (Orexin receptor type 2) was 1580 nM, the Ki [1] was > 10000 nM and the Selectivity (Homo sapiens) was > 7.
For `CC1(C)OC[C@H](NC(=O)Nc2ccc(Br)cc2Cl)[C@H](c2ccccc2)O1`, the Ki (Orexin receptor type 2) was 6.31 nM, the Ki [1] was > 5010 nM and the Selectivity (Homo sapiens) was > 900.
`CC1(C)OC[C@H](/N=C(\S)Nc2ccccc2Br)[C@H](c2ccccc2)O1` was tested, and the Ki (Orexin receptor type 2) was 398 nM, the Ki [1] was > 10000 nM and the Selectivity (Homo sapiens) was > 30.
